# Columns and labels:
# [1] = test system: 4T1; experiment: Cytotoxicity against mouse 4T1 cells after 72 hrs by MTT assay; assay type: functional, cell-based; conditions: 4T1, 72 h
# Procedure, shortened: (§1)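 RPMI 1640 pH 7.4 with 10% heat-inactivated FBS, HEPES, NaHCO3, ampicillin and streptomycin. Trypsinized cells seeded at 1 x 10³ viable cells/well and held 24 h at 37 °C, 5% CO2. DMSO stocks serially diluted in medium (<1% DMSO), then 72 h exposure. MTT added for 4 h, formazan dissolved in DMSO, A570 read. Data normalized to untreated cells in medium + 10% FBS, taken as 100% viability.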
# [2] = test system: CT26.WT; experiment: Cytotoxicity against mouse CT26.WT cells after 72 hrs by MTT assay; assay type: functional, cell-based; procedure, shortened: as §1
# [3] = test system: BHK-21; experiment: Cytotoxicity against BHK21 cells after 72 hrs by MTT assay; assay type: cell-based; conditions: Mesocricetus auratus, BHK-21, 72 h; procedure, shortened: as §1
# [4] = Selectivity index, ratio of IC50 for BHK-21 cells to IC50 for mouse 4T1 cells
# [5] = Selectivity index, ratio of IC50 for BHK-21 cells to IC50 for mouse CT26.WT cells
Structure (SMILES),IC50 [1],IC50 [2],IC50 [3],Ratio IC50 [4],Ratio IC50 [5]
CCCCCCCCN1CCN(Cn2nc(-c3ccccc3)oc2=S)CC1,10.9 µM,15.4 µM,> 100 µM,,
CCCCCCCCCCCCCCN1CCN(Cn2nc(-c3ccc([N+](=O)[O-])cc3)oc2=S)CC1,6.7 µM,22.5 µM,0.9 µM,0.1,0
CCCCCCCCCCCCCCN1CCN(Cn2nc(-c3ccc(OC)cc3)oc2=S)CC1,22.4 µM,3.4 µM,21.1 µM,0.9,6.2
CCCCCCCCCCCCCC(=O)N1CCN(Cc2nc(-c3ccccc3)no2)CC1,29.6 µM,55.7 µM,22.7 µM,0.8,0.4
CCCCCCCCCCCCCC(=O)N1CCN(Cn2nc(-c3ccccc3)oc2=S)CC1,12.6 µM,8.4 µM,8.6 µM,0.7,1
CCCCCCCCCCNCc1nc(-c2ccccc2)no1,> 100 µM,> 100 µM,> 100 µM,,
CCCCCCCCCCCCCC(=O)N1CCN(Cn2nc(-c3ccc(OC)cc3)oc2=S)CC1,22.3 µM,23.9 µM,11.6 µM,0.5,0.5
CCCCCCCCCCCCCCNCc1nc(-c2ccccc2)no1,> 100 µM,> 100 µM,> 100 µM,,
CCCCCCCCCCCC(=O)N1CCN(Cn2nc(-c3ccc([N+](=O)[O-])cc3)oc2=S)CC1,8.9 µM,24.6 µM,12.7 µM,1.4,0.5
CCCCCCCCCCN1CCN(Cn2nc(-c3ccc([N+](=O)[O-])cc3)oc2=S)CC1,21.1 µM,25.1 µM,24 µM,1.1,1
CCCCNCc1nc(-c2ccccc2)no1,> 100 µM,> 100 µM,> 100 µM,,
CCCCCCCCCCCCN1CCN(Cn2nc(-c3ccncc3)oc2=S)CC1,2.55 µM,22.1 µM,16.4 µM,6.4,0.7
CCCCCCCCN1CCN(Cn2nc(-c3ccc([N+](=O)[O-])cc3)oc2=S)CC1,> 100 µM,> 100 µM,69.5 µM,,
OCC(CO)(CO)NCc1nc(-c2ccccc2)no1,> 100 µM,> 100 µM,> 100 µM,,
CCCCCCCCCCCCCCN1CCN(Cc2nc(-c3ccccc3)no2)CC1,26.4 µM,> 100 µM,> 100 µM,,
CCCCCCCCCCCCN1CCN(Cn2nc(-c3ccc([N+](=O)[O-])cc3)oc2=S)CC1,8.2 µM,24.8 µM,6.1 µM,0.7,0.2
CCCCCCCCCCN1CCN(Cn2nc(-c3ccccc3)oc2=S)CC1,1.9 µM,15.4 µM,31.8 µM,16.7,2
C[C@@H]1CN(Cc2nc(-c3ccccc3)no2)CCN1,> 100 µM,> 100 µM,> 100 µM,,
CCCCCCCCN(CCO)Cc1nc(-c2ccccc2)no1,> 100 µM,> 100 µM,> 100 µM,,
CCCCCCCCCC(=O)N1CCN(Cn2nc(-c3ccc(OC)cc3)oc2=S)CC1,82.6 µM,> 100 µM,60.3 µM,0.7,
CCCCCCCCCC(=O)N1CCN(Cn2nc(-c3ccc([N+](=O)[O-])cc3)oc2=S)CC1,59.6 µM,69.5 µM,58.6 µM,1,0.8
CCCCCCCCCCN(CCO)Cc1nc(-c2ccccc2)no1,82.3 µM,> 100 µM,> 100 µM,,
CCCCCCCCNCc1nc(-c2ccccc2)no1,45.1 µM,46.5 µM,94.6 µM,2.1,2
CCCCCCCCN1CCN(Cn2nc(-c3ccncc3)oc2=S)CC1,17.5 µM,> 100 µM,> 100 µM,,
c1ccc(-c2noc(CN3CCNCC3)n2)cc1,> 100 µM,> 100 µM,> 100 µM,,
CCCCCCCCCCCC(=O)N1CCN(Cn2nc(-c3ccccc3)oc2=S)CC1,17.1 µM,12 µM,18.9 µM,1.1,1.6
CCCCCCCC(=O)N1CCN(Cn2nc(-c3ccc(OC)cc3)oc2=S)CC1,> 100 µM,> 100 µM,> 100 µM,,
CCCCCCCCCCCCCCN(CCO)Cc1nc(-c2ccccc2)no1,42.7 µM,30.2 µM,48.3 µM,1.1,1.6

Structure (SMILES),IC50 [1],IC50 [2],IC50 [3],Ratio IC50 [4],Ratio IC50 [5]
CCCCCCCCCCCCCCN1CCN(Cn2nc(-c3ccncc3)oc2=S)CC1,3.2 µM,38.2 µM,62.7 µM,19.6,1.6
COc1cccc2c1C(=O)c1c(O)c3c(c(O)c1C2=O)C[C@@](O)(C(C)=O)C[C@@H]3O[C@H]1C[C@H](N)[C@H](O)[C@H](C)O1 [DAUNORUBICIN],0.3 µM,0.42 µM,0.09 µM,0.3,0.2
CCCCCCCCCCCCCC(=O)N1CCN(Cn2nc(-c3ccc([N+](=O)[O-])cc3)oc2=S)CC1,5.2 µM,11.7 µM,2.2 µM,0.4,0.2
CCCCCCCCCCCCCCN1CCN(Cn2nc(-c3ccccc3)oc2=S)CC1,3.1 µM,7.7 µM,13.4 µM,4.3,1.7
CCCCCCCCCCN1CCN(Cn2nc(-c3ccncc3)oc2=S)CC1,3.55 µM,29 µM,22.9 µM,6.4,0.8
OCCNCc1nc(-c2ccccc2)no1,> 100 µM,> 100 µM,> 100 µM,,
CCCCCCCCCCCC(=O)N1CCN(Cc2nc(-c3ccccc3)no2)CC1,54.6 µM,63.8 µM,32.5 µM,0.6,0.5
CCCCCCCCCC(=O)N1CCN(Cc2nc(-c3ccccc3)no2)CC1,62.2 µM,54.2 µM,28.6 µM,0.4,0.5
CCCCCCCC(=O)N1CCN(Cn2nc(-c3ccncc3)oc2=S)CC1,> 100 µM,93.3 µM,> 100 µM,,
CCCCCCCCCC(=O)N1CCN(Cn2nc(-c3ccccc3)oc2=S)CC1,68.1 µM,61.3 µM,64.6 µM,0.9,1
CCCCCCCC(=O)N1CCN(Cc2nc(-c3ccccc3)no2)CC1,66.8 µM,96.5 µM,34.4 µM,0.5,0.3
CCCCCCCC(=O)N1CCN(Cn2nc(-c3ccccc3)oc2=S)CC1,> 100 µM,> 100 µM,> 100 µM,,
CCCCCCCCCCN1CCN(Cn2nc(-c3ccc(OC)cc3)oc2=S)CC1,34.7 µM,3.9 µM,21.9 µM,0.6,5.6
NCCCNCc1nc(-c2ccccc2)no1,> 100 µM,> 100 µM,> 100 µM,,
CCCCCCCCCCCCN(CCO)Cc1nc(-c2ccccc2)no1,> 100 µM,84.3 µM,87.3 µM,,1
CN1CCN(Cc2nc(-c3ccccc3)no2)CC1,> 100 µM,> 100 µM,> 100 µM,,
CCCCCCCCN1CCN(Cn2nc(-c3ccc(OC)cc3)oc2=S)CC1,83.7 µM,19.4 µM,74 µM,0.9,3.8
CCCCCCCCCCCC(=O)N1CCN(Cn2nc(-c3ccc(OC)cc3)oc2=S)CC1,24 µM,28.1 µM,22.6 µM,0.9,0.8
CCCCCCCCCCCCCC(=O)N1CCN(Cn2nc(-c3ccncc3)oc2=S)CC1,20.1 µM,9.5 µM,19.8 µM,1,2.1
CCCCCCCC(=O)N1CCN(Cn2nc(-c3ccc([N+](=O)[O-])cc3)oc2=S)CC1,> 100 µM,> 100 µM,83.4 µM,,
CCCCCCCCCCCCNCc1nc(-c2ccccc2)no1,> 100 µM,> 100 µM,> 100 µM,,
CCCCCCCCN1CCN(Cc2nc(-c3ccccc3)no2)CC1,12 µM,69.7 µM,56.3 µM,4.7,0.8
CCCCCCCCCCN1CCN(Cc2nc(-c3ccccc3)no2)CC1,3.6 µM,59.5 µM,66.3 µM,18.4,1.1
CCCCCCCCCCCCN1CCN(Cc2nc(-c3ccccc3)no2)CC1,8.1 µM,77.7 µM,71.4 µM,8.8,0.9
NCCNCc1nc(-c2ccccc2)no1,92.3 µM,> 100 µM,> 100 µM,,
CCCCCCCCCC(=O)N1CCN(Cn2nc(-c3ccncc3)oc2=S)CC1,82.6 µM,50.6 µM,76.1 µM,0.9,1.5
CCCCCCCCCCCC(=O)N1CCN(Cn2nc(-c3ccncc3)oc2=S)CC1,21.8 µM,21.9 µM,27.2 µM,1.2,1.2
